# Results: ChEMBL document CHEMBL4130549, “Synthesis and bioactivities study of new antibacterial peptide mimics: The dialkyl cationic amphiphiles” (Eur J Med Chem, 2018)
# Active and inactive are the calls of the source. No cut-off for these calls is given here.
# Tests used:
# Klebsiella pneumoniae [1] = assay: Antibacterial activity against carbapenemase-producing Klebsiella pneumoniae isolate K8 after 16 to 20 hrs by broth microdilution method; format: functional
# In short: (§1)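 Broth microdilution per CLSI in cation-adjusted Mueller-Hinton broth; 4-6 h cultures (~10⁸ CFU/mL) diluted to ~10⁶ CFU/mL and mixed 1:1 with twofold dilutions of water-dissolved compound (256 to 0.5 µg/mL). Incubated 16-20 h at 37 °C; MIC read visually. Each concentration run in duplicate, whole experiment repeated at least twice. MRSA, KPC and NDM-1 strains were clinical isolates.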
# Enterobacteriaceae [2] = assay: Antibacterial activity against NDM-1-producing Enterobacteriaceae isolate N3 after 16 to 20 hrs by broth microdilution method; format: functional; in short: as §1
# Staphylococcus aureus [3] = assay: Antibacterial activity against methicillin-resistant Staphylococcus aureus isolate M7 after 16 to 20 hrs by broth microdilution method; format: functional
# In short: (§2)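 CLSI broth microdilution in cation-adjusted Mueller-Hinton broth. A 4-6 h culture was diluted to about 10⁶ CFU/mL and mixed 1:1 with twofold compound dilutions (256–0.5 µg/mL before mixing) prepared from aqueous stocks. Plates were incubated at 37 °C for 16-20 h. Each concentration was tested in duplicate, and the experiment was repeated at least twice.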
# Enterobacteriaceae [4] = assay: Antibacterial activity against NDM-1-producing Enterobacteriaceae isolate N2 after 16 to 20 hrs by broth microdilution method; format: functional; in short: as §1
# Staphylococcus aureus [5] = assay: Antibacterial activity against methicillin-resistant Staphylococcus aureus isolate M6 after 16 to 20 hrs by broth microdilution method; format: functional; in short: as §2
# Klebsiella pneumoniae [6] = assay: Antibacterial activity against carbapenemase-producing Klebsiella pneumoniae isolate K9 after 16 to 20 hrs by broth microdilution method; format: functional; in short: as §1
# Escherichia coli [7] = assay: Induction of cytoplasmic membrane depolarization in Escherichia coli ATCC 25922 at 20 ug/ml measured every 2 mins for 12 mins by diSC35 staining based fluorescence assay; format: functional, organism-based
# In short: (§3)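 Mid-log cells (4–6 h) pelleted, washed and resuspended (~10^8 CFU/mL) in PBS for S. aureus, or in 5 mM HEPES, 5 mM glucose and 100 mM KCl (1:1:1) for E. coli. Preloaded with diSC35 (10 µM, 50 µL), 30 min for S. aureus and 40 min plus EDTA (200 µM, 50 µL) for E. coli. Baseline read 8 min (ex 622/em 670 nm), then compound added to 20 µg/mL final and read every 2 min for 12 min. Water control.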
# Staphylococcus aureus [8] = assay: Bactericidal activity against Staphylococcus aureus after 20 to 24 hrs using compounds preincubated with 50% plasma for 3 to 6 hrs by broth microdilution method
# Klebsiella pneumoniae [9] = assay: Antibacterial activity against carbapenemase-producing Klebsiella pneumoniae isolate K2 after 16 to 20 hrs by broth microdilution method; format: functional; in short: as §1
# Enterobacteriaceae [10] = assay: Antibacterial activity against NDM-1-producing Enterobacteriaceae isolate N8 after 16 to 20 hrs by broth microdilution method; format: functional; in short: as §1
# Enterobacteriaceae [11] = assay: Antibacterial activity against NDM-1-producing Enterobacteriaceae isolate N4 after 16 to 20 hrs by broth microdilution method; format: functional; in short: as §1
# Escherichia coli [12] = assay: Induction of inner membrane permeabilization in Escherichia coli ATCC 25922 at 20 ug/ml measured every 2 mins for 12 mins by propidium iodide staining based fluorescence assay; format: functional, organism-based
# In short: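 Mid-log cells (~10^8 CFU/mL) pre-incubated with propidium iodide (10 µM, 50 µL), 30 min for S. aureus and 40 min for E. coli. Fluorescence (ex 535/em 617 nm) read for 8 min, then compound added to 20 µg/mL final and monitored every 2 min for 12 min. Water-treated control.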
# Enterobacteriaceae [13] = assay: Antibacterial activity against NDM-1-producing Enterobacteriaceae isolate N10 after 16 to 20 hrs by broth microdilution method; format: functional; in short: as §1
# Salmonella enterica = assay: Antibacterial activity against Salmonella enterica after 16 to 20 hrs by broth microdilution method; format: functional; in short: as §1
# Enterobacteriaceae [14] = assay: Antibacterial activity against NDM-1-producing Enterobacteriaceae isolate N7 after 16 to 20 hrs by broth microdilution method; format: functional; in short: as §1
# Enterobacteriaceae [15] = assay: Antibacterial activity against NDM-1-producing Enterobacteriaceae isolate N9 after 16 to 20 hrs by broth microdilution method; format: functional; in short: as §1
# Klebsiella pneumoniae [16] = assay: Antibacterial activity against carbapenemase-producing Klebsiella pneumoniae isolate K7 after 16 to 20 hrs by broth microdilution method; format: functional; in short: as §1
# Enterobacteriaceae [17] = assay: Antibacterial activity against NDM-1-producing Enterobacteriaceae isolate N5 after 16 to 20 hrs by broth microdilution method; format: functional; in short: as §1
# Klebsiella pneumoniae [18] = assay: Antibacterial activity against carbapenemase-producing Klebsiella pneumoniae isolate K1 after 16 to 20 hrs by broth microdilution method; format: functional; in short: as §1
# Staphylococcus aureus [19] = assay: Antibacterial activity against methicillin-resistant Staphylococcus aureus isolate M5 after 16 to 20 hrs by broth microdilution method; format: functional; in short: as §2
# Klebsiella pneumoniae [20] = assay: Antibacterial activity against carbapenemase-producing Klebsiella pneumoniae isolate K4 after 16 to 20 hrs by broth microdilution method; format: functional; in short: as §1
# Enterobacteriaceae [21] = assay: Antibacterial activity against NDM-1-producing Enterobacteriaceae isolate N6 after 16 to 20 hrs by broth microdilution method; format: functional; in short: as §1
# Enterococcus faecalis = assay: Antibacterial activity against Enterococcus faecalis after 16 to 20 hrs by broth microdilution method; format: functional; in short: as §1
# Staphylococcus aureus [22] = assay: Antibacterial activity against methicillin-resistant Staphylococcus aureus isolate M4 after 16 to 20 hrs by broth microdilution method; format: functional; in short: as §2
# Staphylococcus aureus [23] = assay: Ratio of MBC for methicillin-resistant Staphylococcus aureus in presence of 50% serum to MBC for methicillin-resistant Staphylococcus aureus; format: functional
# In short: (§4)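 MRSA at 10⁵ CFU/mL in 50% Mueller-Hinton broth plus 50% sheep serum, plasma or defibrinated whole blood. Serum and plasma were separated by centrifugation at 3,500 rpm for 10 min. Aqueous compound dilutions (512–4 µg/mL before mixing) were combined 1:3 with the suspension and incubated 20-24 h at 37 °C. Wells were plated on Mueller-Hinton agar for a further 20-24 h; MBC was taken as no colonies.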
# Staphylococcus aureus [24] = assay: Bactericidal activity against methicillin-resistant Staphylococcus aureus after 20 to 24 hrs by broth microdilution method; format: functional
# In short: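 For MBC, 20 µL from wells of the broth microdilution MIC plate showing little or no turbidity was plated on agar and incubated 20-24 h at 37 °C. MBC was the lowest concentration giving no colonies.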
# Staphylococcus aureus [25] = assay: Induction of cytoplasmic membrane depolarization in Staphylococcus aureus ATCC 29213 at 20 ug/ml measured every 2 mins for 12 mins by diSC35 staining based fluorescence assay; format: functional, organism-based; in short: as §3
# Klebsiella pneumoniae [26] = assay: Antibacterial activity against carbapenemase-producing Klebsiella pneumoniae isolate K5 after 16 to 20 hrs by broth microdilution method; format: functional; in short: as §1
# Klebsiella pneumoniae [27] = assay: Antibacterial activity against carbapenemase-producing Klebsiella pneumoniae isolate K10 after 16 to 20 hrs by broth microdilution method; format: functional; in short: as §1
# Staphylococcus aureus [28] = assay: Antibacterial activity against Staphylococcus aureus ATCC 29213 after 16 to 20 hrs by broth microdilution method; format: functional; in short: as §2
# Staphylococcus aureus [29] = assay: Antibacterial activity against methicillin-resistant Staphylococcus aureus isolate M1 after 16 to 20 hrs by broth microdilution method; format: functional; in short: as §2
# Klebsiella pneumoniae [30] = assay: Antibacterial activity against carbapenemase-producing Klebsiella pneumoniae after 16 to 20 hrs by broth microdilution method; format: functional; in short: as §1
# Staphylococcus aureus [31] = assay: Ratio of MBC for methicillin-resistant Staphylococcus aureus in presence of 50% plasma to MBC for methicillin-resistant Staphylococcus aureus; format: functional; in short: as §4
# Klebsiella pneumoniae [32] = assay: Antibacterial activity against carbapenemase-producing Klebsiella pneumoniae isolate K6 after 16 to 20 hrs by broth microdilution method; format: functional; in short: as §1
# Staphylococcus aureus [33] = assay: Antibacterial activity against methicillin-resistant Staphylococcus aureus isolate M8 after 16 to 20 hrs by broth microdilution method; format: functional; in short: as §2
SMILES,MIC (Klebsiella pneumoniae [1]) [mg/L],MIC (Enterobacteriaceae [2]) [mg/L],MIC (Staphylococcus aureus [3]) [mg/L],MIC (Enterobacteriaceae [4]) [mg/L],MIC (Staphylococcus aureus [5]) [mg/L],MIC (Klebsiella pneumoniae [6]) [mg/L],Activity (Escherichia coli [7]),MBC (Staphylococcus aureus [8]) [mg/L],MIC (Klebsiella pneumoniae [9]) [mg/L],MIC (Enterobacteriaceae [10]) [mg/L],MIC (Enterobacteriaceae [11]) [mg/L],Activity (Escherichia coli [12]),MIC (Enterobacteriaceae [13]) [mg/L],MIC (Salmonella enterica) [mg/L],MIC (Enterobacteriaceae [14]) [mg/L],MIC (Enterobacteriaceae [15]) [mg/L],MIC (Klebsiella pneumoniae [16]) [mg/L],MIC (Enterobacteriaceae [17]) [mg/L],MIC (Klebsiella pneumoniae [18]) [mg/L],MIC (Staphylococcus aureus [19]) [mg/L],further results
CCCCCCCCCCN(CCCCCCCCCC)C(=O)[C@@H](N)CCCCN.Cl.Cl,2,4,1,4,1,4,Active,16,4,4,4,Active,4,2,4,4,4,4,4,2,MIC (Klebsiella pneumoniae [20]): 4 mg/L; MIC (Enterobacteriaceae [21]): 4 mg/L; MIC (Enterococcus faecalis): 2 mg/L; MIC (Staphylococcus aureus [22]): 2 mg/L; Ratio (Staphylococcus aureus [23]): 1 - 2; MBC (Staphylococcus aureus [24]): 4 to 8 mg/L; Activity (Staphylococcus aureus [25]): Active; MIC (Klebsiella pneumoniae [26]): 4 mg/L; MIC (Klebsiella pneumoniae [27]): 4 mg/L; MIC (Staphylococcus aureus [28]): 4 mg/L; MIC (Staphylococcus aureus [29]): 1 mg/L; MIC (Klebsiella pneumoniae [30]): 2 mg/L; Ratio (Staphylococcus aureus [31]): 2 - 4; MIC (Klebsiella pneumoniae [32]): 4 mg/L; MIC (Staphylococcus aureus [33]): 1 mg/L
CCCCCCCCCN(CCCCCCCCC)C(=O)[C@@H](N)CCCCN.Cl.Cl,2,2,1,2,1,2,Active,16,2,2,2,Active,4,2,2,4,2,2,2,1,MIC (Klebsiella pneumoniae [20]): 2 mg/L; MIC (Enterobacteriaceae [21]): 2 mg/L; MIC (Enterococcus faecalis): 1 mg/L; MIC (Staphylococcus aureus [22]): 2 mg/L; Ratio (Staphylococcus aureus [23]): 1 - 2; MBC (Staphylococcus aureus [24]): 4 to 8 mg/L; Activity (Staphylococcus aureus [25]): Active; MIC (Klebsiella pneumoniae [26]): 2 mg/L; MIC (Klebsiella pneumoniae [27]): 2 mg/L; MIC (Staphylococcus aureus [28]): 1 mg/L; MIC (Staphylococcus aureus [29]): 1 mg/L; MIC (Klebsiella pneumoniae [30]): 2 mg/L; Ratio (Staphylococcus aureus [31]): 2 - 4; MIC (Klebsiella pneumoniae [32]): 2 mg/L; MIC (Staphylococcus aureus [33]): 1 mg/L
